Experimental data: paper PMC12533025 (Scientific Reports, 2025)

What was measured:
male Wistar mice = assay: Warm-water tail-flick test; format: in vivo; details: for acute antinociceptive agonist effect, tail flick assay: up to 30 mg/kg dose; for percentage of maximum possible effect (% MPE), tail flick assay: compared with the KOP agonist Nalbuphine
prolactin = assay: Prolactin ELISA assay; format: in vivo, mice; details: rat prolactin ELISA test; relative to normal level
In short: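 After dosing, blood is drawn by retro-orbital sinus bleed from isoflurane-anaesthetised mice and spun at 1000 g, 4 °C, 10 min. Plasma is diluted 1:20 and prolactin is measured by […] prolactin sandwich ELISA per kit protocol. Values are in ng/mL. Groups are compared with control by one-way ANOVA and Dunnett post-hoc test (p < 0.05).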

KOP [1] = molecular target: T1, KOP (Mus musculus, UniProt P33534); assay: Radioligand competitive binding assay, KOP; details: KOP versus MOP binding
MOP [2] = molecular target: T2, MOP (Mus musculus, UniProt P42866); assay: Radioligand competitive binding assay, MOP; details: MOP over KOP
MOP [3] = molecular target: T2, MOP; assay: [35S]-GTPγS stimulated binding functional assay, MOP; format: biochemical
In short: (§1)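 Membranes come from CHO cells expressing cloned mouse opioid receptors. Membrane protein (10 µg) is incubated with test compound (5µM), […] and 0.1nM [35S]-GTPγS in 50mM Tris, 3mM MgCl2, 0.2mM EDTA, pH 7.7, for 2 h at room temperature. Non-specific binding is defined with 20µM unlabelled GTPγS. Full-agonist references at 5µM are DAMGO (MOP) and salvinorin A (KOP).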

KOP [4] = molecular target: T1, KOP; assay: [35S]-GTPγS stimulated binding functional assay, KOP; format: biochemical; details: for agonism in the [35S]-GTPγS functional assay: KOP and MOP functional assay
In short: as §1

[5] = clinical trials; cited from earlier work
[6] = cited from earlier work
KOP [7] = details: [35S]GTP-γ-S assay; cited from earlier work

Compound: CC(C)[C@H](CN1CCc2ccccc2C1)NC(=O)Cc1c[nH]c2ccccc12 [(R)-10c, (R)-N-(1-(3,4-dihydroisoquinolin-2(1H)-yl)-3-methylbutan-2-yl)-2-(1H-indol-3-yl)acetamide]
- acute antinociceptive agonist effect, tail flick assay (male Wistar mice): failed to show any significant agonist effect

Compound: CC(C)Cc1ccc([C@@H](C)C(=O)NC(CN2CCc3ccccc3C2)C(C)C)cc1 (stereo partly drawn) [(R)-10d]
- blood prolactin levels (prolactin): double
- KOP selectivity (KOP [1]): most selective
- percentage of maximum possible effect (% MPE), tail flick assay (male Wistar mice): comparable to that of the KOP agonist Nalbuphine

Compound: Cc1c(CC(=O)N[C@@H](CN2CCc3ccccc3C2)C(C)C)cccc1[N+](=O)[O-] [(R)-10m, (R)-N-(1-(3,4-dihydroisoquinolin-2(1H)-yl)-3-methylbutan-2-yl)-2-(2-methyl-3-nitrophenyl)acetamide]
- MOP selectivity (MOP [2]): 23 fold
- EC50 (MOP [3]): 94.5 nM
- IC50 (MOP [3]): 94.5 nM
- blood prolactin levels (prolactin): double
- EC50 (KOP [4]): 666 nM
- latency in the tail-flick animal model (male Wistar mice; compared with positive control Nalbuphine): comparable latency to the positive control, Nalbuphine
- percentage of maximum possible effect (% MPE), tail flick assay (male Wistar mice): comparable to that of the KOP agonist Nalbuphine

Compound: CC(C)[C@@H](CN1CCc2ccccc2C1)NC(=O)c1cccc(-c2cccc(O)c2)c1 [(S)-10h, (S)-N-(1-(3,4-dihydroisoquinolin-2(1H)-yl)-3-methylbutan-2-yl)-3′-hydroxy-[1,1′-biphenyl]-3-carboxamide]
- functional character at KOP/MOP (KOP [4]; KOP and MOP): non-selective KOP/MOP antagonist
- agonism in the [35S]-GTPγS functional assay (KOP [4]): failed to produce any agonism
- acute antinociceptive agonist effect, tail flick assay (male Wistar mice): failed to show any significant agonist effect

Compound: CC(C)[C@@H](CN1CCc2ccccc2C1)NC(=O)c1cccc(-c2cccc(C#N)c2)c1 [(S)-10i, (S)-3′-cyano-N-(1-(3,4-dihydroisoquinolin-2(1H)-yl)-3-methylbutan-2-yl)-[1,1′-biphenyl]-3-carboxamide]
- agonism in the [35S]-GTPγS functional assay (KOP [4]): failed to produce any agonism
- acute antinociceptive agonist effect, tail flick assay (male Wistar mice): failed to show any significant agonist effect

Compound: CC(C)[C@@H](CN1CCc2ccccc2C1)NC(=O)c1cccc(-c2cccnc2)c1 [(S)-10j, (S)-N-(1-(3,4-dihydroisoquinolin-2(1H)-yl)-3-methylbutan-2-yl)-3-(pyridin-3-yl)benzamide]
- blood prolactin levels (prolactin): double
- percentage of maximum possible effect (% MPE), tail flick assay (male Wistar mice): comparable to that of the KOP agonist Nalbuphine

Compound: Cc1cc(C)cc([C@@H]2CCCN2Cc2ccc(Oc3ccc(C(N)=O)cc3F)cc2)c1 [Aticaprant]
- adverse effects (NSVT) [5]: devoid of the NSVT effect

Compound: CC(C)[C@@H](CN1CC[C@@](C)(c2cccc(O)c2)[C@@H](C)C1)NC(=O)[C@H]1Cc2ccc(O)cc2CN1 [JDTic]
- blood–brain barrier penetration [6]: low blood–brain barrier penetration
- Ki (KOP [7]): 0.006 nM
- µ/ĸ ratio (KOP [7]): 570
- δ/ĸ ratio (KOP [7]): > 16600
- adverse effects (NSVT) [5]: non-sustained ventricular tachycardia (NSVT)
